{"data": "Published values of several laboratories", "medium": "plasma", "note": "Lines come from different studies, so protocols differ."}
{"SMILES": "CC1(C)CC[C@]2(NC(=O)C(C)(F)F)CC[C@]3(C)[C@H](C(=O)C=C4[C@@]5(C)C=C(C#N)C(=O)C(C)(C)[C@@H]5CC[C@]43C)[C@@H]2C1", "system": "human", "setting": "oral, 150 mg, single dose", "Tmax [h]": 12}
{"SMILES": "CC(C)n1cc(C#N)c2cc(-n3cc(C(=O)O)cn3)ccc21", "system": "human", "setting": "oral, 200 mg, single dose, fasted, healthy volunteers", "Tmax [h]": 4.01}
{"SMILES": "C[C@@H](Oc1ccc(S(C)(=O)=O)cc1C(=O)N1C[C@@H]2C[C@]2(c2cc(C(F)(F)F)on2)C1)C(F)(F)F", "system": "human", "setting": "oral, 10 mg, single dose, fasted", "Tmax [h]": 3.5}
{"SMILES": "CC(=O)N(C)[C@H]1CCN(C(=O)c2cnc3c(c2)C[C@](C)(c2ccc(F)cc2)N3)C1", "system": "male human", "setting": "oral, 15 mg, multiple doses, once daily, steady state", "Tmax [h]": 1.14}
{"SMILES": "N#Cc1cccc(-c2ccc3ncc(-c4cc(F)cc(F)c4)c(N4CCC(N)CC4)c3c2)c1O", "system": "male human", "setting": "oral, 20 mg, single dose", "Tmax [h]": 1.5}
{"SMILES": "OC[C@H]1O[C@@H](c2cc(Cc3ccc(C4CC4)cc3)c(Cl)c3c2CCO3)[C@H](O)[C@@H](O)[C@@H]1O", "system": "human", "setting": "oral, 0.3 mg, single dose, fed, healthy volunteers", "Tmax [h]": 2}
{"SMILES": "O=C(COc1ccc(Cl)cc1)NC12CC(c3nnc([C@H]4C[C@@H](OC(F)(F)F)C4)o3)(C1)C2", "system": "human", "setting": "oral, 260 mg, multiple doses, once daily, steady state, healthy volunteers", "Tmax [h]": 3}
{"SMILES": "COc1ccc2c(c1)CN(C(=O)CCN1CCC(Cc3ccccc3)CC1)CC[S@@+]2[O-]", "system": "male human", "setting": "intravenous, 0.05 mg/kg, healthy volunteers", "Tmax [h]": 0}
{"SMILES": "Cc1cn([C@H]2C[C@H](N=[N+]=[N-])[C@@H](CO)O2)c(=O)[nH]c1=O", "system": "human", "setting": "oral, 600 mg, single dose, healthy volunteers", "Tmax [h]": 0.62}
